Experimental data: ChEMBL document CHEMBL1149321, “Synthesis, radiosynthesis, and biological evaluation of carbon-11 and iodine-123 labeled 2beta-carbomethoxy-3beta-[4'-((Z)-2-haloethenyl)phenyl]tropanes: candidate radioligands for in vivo imaging of the serotonin transporter” (J Med Chem, 2004)

How the values were obtained:
Rattus norvegicus [1] = assay: Distribution of the radio labelled compound in blood of rat brain after intravenous administration in presence of reboxetine after 60 min; format: ADME, organism-based; conditions: in vivo, 1 h
Method in brief: (§1)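 Male Sprague–Dawley rats (200–250 g), ketamine/xylazine anesthesia, tail-vein cannula. Blocker (4 mg/kg) or nothing given 15 min before iv [123I]ZIET in 10% ethanol/saline. Killed 60 min post-tracer.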

Rattus norvegicus [2] = assay: Distribution in thyroid of rat brain after intravenous administration by using [123I]ZIET after 60 min; format: ADME, organism-based, Thyroid gland; conditions: in vivo, 1 h
Method in brief: (§2)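 Male Sprague–Dawley rats (200–250 g), fed ad libitum, given ~20 μCi radiotracer iv via tail-vein cannula in 0.2 mL 10% ethanol/saline under ketamine/xylazine im anesthesia. Killed at 5, 30, 60 or 120 min (n = 5; n = 4 at 120 min). Brain regions dissected, weighed, gamma-counted with dose standards, decay-corrected; mean %ID/g ± SE.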

Rattus norvegicus [3] = assay: Distribution of the radio labelled compound in brainstem of rat brain after intravenous administration in presence of reboxetine after 60 min; format: ADME, organism-based; conditions: in vivo, 1 h; method in brief: as §1
[4] = Ratio of radioactivity in hypothalamus of rat brain to that of rat cerebellum after intravenous administration after 30 min; format: functional
Method in brief: (§3)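 Male Sprague–Dawley rats (200–250 g) given ~20 μCi [123I] tracer iv in 0.2 mL 10% ethanol/saline under ketamine/xylazine; killed at 5, 30, 60, 120 min (n = 5; n = 4 at 120 min). Brain regions dissected, gamma counted, decay-corrected to %ID/g; regional uptake divided by cerebellum.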

Rattus norvegicus [5] = assay: Distribution of the radio labelled compound in brainstem of rat brain after intravenous administration in presence of citalopram after 60 min; format: ADME, organism-based; conditions: in vivo, 1 h; method in brief: as §1
Rattus norvegicus [6] = assay: Distribution in blood of rat brain after intravenous administration by using [123I]ZIET after 120 min; format: ADME, organism-based; conditions: in vivo, 2 h; method in brief: as §2
Rattus norvegicus [7] = assay: Distribution of the radio labelled compound in striatum of rat brain after intravenous administration in presence of citalopram after 60 min; format: ADME, organism-based; conditions: in vivo, 1 h
Method in brief: (§4)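 Male Sprague–Dawley rats (200–250 g) under ketamine/xylazine anaesthesia with tail-vein cannulas. Blocker or none given 15 min before ~20 μCi [123I] tracer iv in 0.2 mL 10% ethanol/saline; blocker dose 4 mg/kg.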

Rattus norvegicus [8] = assay: Distribution of the radio labelled compound in thyroid of rat brain after intravenous administration in absence of blocker after 60 min; format: ADME, organism-based, Thyroid gland; conditions: in vivo, 1 h; method in brief: as §4
Rattus norvegicus [9] = assay: Distribution of the radio labelled compound in blood of rat brain after intravenous administration in presence of citalopram after 60 min; format: ADME, organism-based; conditions: in vivo, 1 h; method in brief: as §1
Rattus norvegicus [10] = assay: Distribution of the radio labelled compound in hypothalamus of rat brain after intravenous administration in absence of blocker after 60 min; format: ADME, organism-based; conditions: in vivo, 1 h; method in brief: as §4
Rattus norvegicus [11] = assay: Distribution in cerebellum of rat brain after intravenous administration by using [123I]ZIET after 5 min; format: ADME, organism-based; conditions: in vivo; method in brief: as §2
[12] = Ratio of radioactivity in frontal cortex of rat brain to that of rat cerebellum after intravenous administration after 5 min; format: functional; method in brief: as §3
Rattus norvegicus [13] = assay: Distribution in rest of rat brain after intravenous administration by using [123I]ZIET after 120 min; format: ADME, organism-based; conditions: in vivo, 2 h; method in brief: as §2
Rattus norvegicus [14] = assay: Distribution in striatum of rat brain after intravenous administration by using [123I]-ZIET after 5 min; format: ADME, organism-based; conditions: in vivo; method in brief: as §2
[15] = Ratio of radioactivity in frontal cortex of rat brain to that of rat cerebellum after intravenous administration after 30 min; format: functional; method in brief: as §3
Rattus norvegicus [16] = assay: Distribution of the radio labelled compound in brainstem of rat brain after intravenous administration in presence of RTI-113 after 60 min; format: ADME, organism-based; conditions: in vivo, 1 h; method in brief: as §1
Rattus norvegicus [17] = assay: Distribution of the radio labelled compound in striatum of rat brain after intravenous administration in presence of RTI-113 after 60 min; format: ADME, organism-based; conditions: in vivo, 1 h; method in brief: as §4
Rattus norvegicus [18] = assay: Distribution of the radio labelled compound in occipital cortex of rat brain after intravenous administration in presence of reboxetine after 60 min; format: ADME, organism-based; conditions: in vivo, 1 h; method in brief: as §4
Rattus norvegicus [19] = assay: Distribution in rest of rat brain after intravenous administration by using [123I]ZIET after 5 min; format: ADME, organism-based; conditions: in vivo; method in brief: as §2
Rattus norvegicus [20] = assay: Distribution in thyroid of rat brain after intravenous administration by using [123I]ZIET after 30 min; format: ADME, organism-based, Thyroid gland; conditions: in vivo, 0.5 h; method in brief: as §2

Question: Which results are given for `COC(=O)C1C(c2ccc(/C=C\[123I])cc2)CC2CCC1N2C` (stereo not given)?
Answer: Activity (Rattus norvegicus [1]): 0.26; Activity (Rattus norvegicus [2]): 1.11; Activity (Rattus norvegicus [3]): 0.36; Ratio [4]: 1.6; Activity (Rattus norvegicus [5]): 0.14; Activity (Rattus norvegicus [6]): 0.38; Activity (Rattus norvegicus [7]): 0.26; Activity (Rattus norvegicus [8]): 0.54; Activity (Rattus norvegicus [9]): 0.21; Activity (Rattus norvegicus [10]): 0.42; Activity (Rattus norvegicus [11]): 0.34; Ratio [12]: 1.3; Activity (Rattus norvegicus [13]): 0.39; Activity (Rattus norvegicus [14]): 0.39; Ratio [15]: 2; Activity (Rattus norvegicus [16]): 0.35; Activity (Rattus norvegicus [17]): 0.45; Activity (Rattus norvegicus [18]): 0.42; Activity (Rattus norvegicus [19]): 0.38; Activity (Rattus norvegicus [20]): 0.74
